The text below walks through data of ChEMBL document CHEMBL4350960, “Structural Basis for E. coli Penicillin Binding Protein (PBP) 2 Inhibition, a Platform for Drug Design” (J Med Chem, 2019).

Each structure is given as a SMILES string. In brackets after ≈: the same amount, converted by molar mass. Activity calls are given as the source filed them. The calls are words filed in the database; no cut-off is given here.

Experiment [1] relates to Pseudomonas aeruginosa. As to the kind of experiment: Antibacterial activity against Pseudomonas aeruginosa UFR49 measured after 16 to 20 hrs by broth microdilution method. In kind it is functional. On the technique in general: Broth dilution looks for growth in wells or tubes with falling amounts of substance.
Experiment [2] has as its target T1, Penicillin-binding protein 1B (Escherichia coli K-12) (UniProt P02919).
T1 sequence (whole entry): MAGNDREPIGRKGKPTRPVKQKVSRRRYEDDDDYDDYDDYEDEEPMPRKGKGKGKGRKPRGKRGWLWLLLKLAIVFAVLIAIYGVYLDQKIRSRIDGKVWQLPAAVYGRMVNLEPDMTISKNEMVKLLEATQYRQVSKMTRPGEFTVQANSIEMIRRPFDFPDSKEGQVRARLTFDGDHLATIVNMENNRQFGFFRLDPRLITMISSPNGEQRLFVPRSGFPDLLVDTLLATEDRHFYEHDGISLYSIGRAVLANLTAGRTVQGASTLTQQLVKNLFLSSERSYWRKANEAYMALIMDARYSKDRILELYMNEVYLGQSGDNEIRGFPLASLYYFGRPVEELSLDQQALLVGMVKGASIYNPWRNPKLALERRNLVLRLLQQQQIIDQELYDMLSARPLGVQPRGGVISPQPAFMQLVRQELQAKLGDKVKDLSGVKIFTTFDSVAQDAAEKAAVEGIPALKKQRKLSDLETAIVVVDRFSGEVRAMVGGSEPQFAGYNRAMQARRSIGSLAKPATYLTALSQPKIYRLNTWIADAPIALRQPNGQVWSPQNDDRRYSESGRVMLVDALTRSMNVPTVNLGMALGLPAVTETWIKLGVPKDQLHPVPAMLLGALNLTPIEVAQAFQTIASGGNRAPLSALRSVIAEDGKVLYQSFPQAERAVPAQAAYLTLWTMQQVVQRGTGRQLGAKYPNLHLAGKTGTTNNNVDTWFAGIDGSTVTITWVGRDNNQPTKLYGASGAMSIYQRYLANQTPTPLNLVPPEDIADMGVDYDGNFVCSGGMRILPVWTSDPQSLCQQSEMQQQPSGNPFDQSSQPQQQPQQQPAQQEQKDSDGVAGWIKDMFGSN
As to the kind of experiment: Inhibition of Escherichia coli PBP1b.

The target in experiment [3] is T2, Penicillin-binding protein 1A (Escherichia coli K-12) (UniProt P02918).
T2 sequence (whole entry): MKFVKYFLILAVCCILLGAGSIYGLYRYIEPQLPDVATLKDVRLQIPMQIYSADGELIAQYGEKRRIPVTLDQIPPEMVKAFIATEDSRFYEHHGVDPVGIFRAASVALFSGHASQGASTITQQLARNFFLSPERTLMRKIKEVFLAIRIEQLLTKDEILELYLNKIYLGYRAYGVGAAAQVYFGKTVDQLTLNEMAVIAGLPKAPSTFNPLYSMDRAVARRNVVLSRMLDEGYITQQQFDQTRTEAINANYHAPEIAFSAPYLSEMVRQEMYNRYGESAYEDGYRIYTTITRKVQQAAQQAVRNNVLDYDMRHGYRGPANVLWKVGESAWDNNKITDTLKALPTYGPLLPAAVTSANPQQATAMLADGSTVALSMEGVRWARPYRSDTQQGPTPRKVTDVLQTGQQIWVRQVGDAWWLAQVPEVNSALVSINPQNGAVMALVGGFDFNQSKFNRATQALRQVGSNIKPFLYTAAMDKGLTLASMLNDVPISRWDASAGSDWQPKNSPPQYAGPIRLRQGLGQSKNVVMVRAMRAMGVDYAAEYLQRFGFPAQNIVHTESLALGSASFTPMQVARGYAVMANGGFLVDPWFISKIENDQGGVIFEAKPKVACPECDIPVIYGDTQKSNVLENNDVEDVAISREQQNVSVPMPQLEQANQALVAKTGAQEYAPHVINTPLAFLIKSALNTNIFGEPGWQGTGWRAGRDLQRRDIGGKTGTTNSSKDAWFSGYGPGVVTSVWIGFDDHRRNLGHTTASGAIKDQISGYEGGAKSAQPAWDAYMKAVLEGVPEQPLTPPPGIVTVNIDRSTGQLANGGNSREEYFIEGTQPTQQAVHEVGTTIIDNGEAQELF
The experiment is described as follows: Inhibition of Escherichia coli PBP1a.

Experiment [4] has as its system Escherichia coli. As to the kind of experiment: Inhibition of Escherichia coli PBP3.
Experiment [5] concerns the target T3, Peptidoglycan D,D-transpeptidase MrdA (Escherichia coli K-12) (UniProt P0AD65).
T3 sequence (whole entry): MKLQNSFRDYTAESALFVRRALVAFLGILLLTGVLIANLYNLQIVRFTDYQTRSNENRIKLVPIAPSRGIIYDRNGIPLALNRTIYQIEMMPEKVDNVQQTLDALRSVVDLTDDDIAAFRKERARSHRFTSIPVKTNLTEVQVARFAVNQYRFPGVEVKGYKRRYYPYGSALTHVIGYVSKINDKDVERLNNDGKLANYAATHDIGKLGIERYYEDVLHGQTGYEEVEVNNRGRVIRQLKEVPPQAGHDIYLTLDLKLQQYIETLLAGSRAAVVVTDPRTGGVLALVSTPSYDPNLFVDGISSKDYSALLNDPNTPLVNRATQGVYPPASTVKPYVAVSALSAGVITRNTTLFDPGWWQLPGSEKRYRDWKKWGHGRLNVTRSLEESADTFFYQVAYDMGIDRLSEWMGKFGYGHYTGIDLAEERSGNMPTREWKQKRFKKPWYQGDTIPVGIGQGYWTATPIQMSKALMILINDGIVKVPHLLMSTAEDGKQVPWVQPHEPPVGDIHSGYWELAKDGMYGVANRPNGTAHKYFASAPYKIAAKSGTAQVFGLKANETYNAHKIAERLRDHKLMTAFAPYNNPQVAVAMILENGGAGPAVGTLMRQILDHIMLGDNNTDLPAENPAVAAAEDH
The experiment is described as follows: (§1) Inhibition of bocillin-FL binding to Escherichia coli K12 NusA-fused/His6-tagged PBP2 (57 to 615 residues) expressed in Escherichia coli BL21(DE3) preincubated for 30 mins followed by bocillin-FL addition by RT-fluorescence anisotropy method. Background: Fluorescence polarisation rises when a labelled molecule tumbles more slowly, as on binding a larger partner.

Experiment [6] deals with Escherichia coli. The experiment is described as follows: Antibacterial activity against Escherichia coli UFR39 measured after 16 to 20 hrs by broth microdilution method. In kind it is functional. The method in brief:
(§2)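 Broth microdilution MICs following CLSI M7-A7, run against genotyped carbapenem-resistant E. coli and P. aeruginosa strains.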

For experiment [7], the target named is T4, Peptidoglycan D,D-transpeptidase MrdA (Escherichia coli K-12, UniProt P0AD65).
T4 sequence (P0AD65 whole entry): T3 sequence (whole entry)
The description is as §1.

In experiment [8] the test system is Pseudomonas aeruginosa. As to the kind of experiment: Antibacterial activity against Pseudomonas aeruginosa clinical isolates measured after 16 to 20 hrs by broth microdilution method. The experiment is classed as functional. In a few lines: as §2
Experiment [9] concerns Escherichia coli. The experiment is described as follows: Antibacterial activity against Escherichia coli clinical isolates measured after 16 to 20 hrs by broth microdilution method. The experiment is classed as functional. The method in brief: as §2

On to `O=C1N2CC=C(c3ccncc3)C(C2)N1OS(=O)(=O)[O-].[Na+]` (stereo not drawn), for which, in the experiment with Pseudomonas aeruginosa [1], the MIC is over 32 mg/L. The inhibition entry (in experiment [2]; in [3]; with Escherichia coli [4]) was “inactive” each time. For the same compound, the inhibition result in experiment [5] was “Active”.
In the experiment with Pseudomonas aeruginosa [1], `O=C1N2CC=C(c3cccnc3)C(C2)N1OS(=O)(=O)[O-].[Na+]` (stereo not drawn) gave an MIC of over 32 mg/L. For the same compound, the inhibition entry (in [2]; in experiment [3]; with Escherichia coli [4]) was “inactive” in each case. In experiment [5], the inhibition entry is “Active”.
With `O=C1N2CC=CC(C2)N1OS(=O)(=O)[O-].[Na+]` (stereo not drawn), the MIC against Pseudomonas aeruginosa [1] was over 32 mg/L; in the experiment with Escherichia coli [6], 16 mg/L. The inhibition entry (in experiment [2]; in [3]; with Escherichia coli [4]) was “inactive” in each case. This compound showed an IC50 in experiment [7] of 0.57 µM.
Consider `O=C1N2CC=C(c3cnco3)C(C2)N1OS(=O)(=O)[O-].[Na+]` (stereo not drawn), for which the results for the MIC in the experiment on Pseudomonas aeruginosa [1] and in the experiment on Escherichia coli [6] were over 32 mg/L and 4 mg/L, respectively. Also, the inhibition result (in experiment [2]; in experiment [3]; in the experiment on Escherichia coli [4]) was “inactive” in each case. Besides, in [7], the IC50 is 0.025 µM.
Turning to `O=C(NNC(=O)[C@@H]1CC[C@@H]2CN1C(=O)N2OS(=O)(=O)O)[C@@H]1CCCNC1` [ZIDEBACTAM], the results for the MIC50 in the experiment on Pseudomonas aeruginosa [8] and against Escherichia coli [9] were 8 mg/L (≈ 20.4 µM) and 32 mg/L (≈ 81.8 µM), respectively. The MIC90 in the experiment on Pseudomonas aeruginosa [8] was 16 mg/L (≈ 40.9 µM); against Escherichia coli [9], over 32 mg/L.
Turning to `C[C@@H](O)[C@H]1C(=O)N2C(C(=O)O)=C(S[C@@H]3CN[C@H](C(=O)N(C)C)C3)[C@H](C)[C@H]12` [MEROPENEM], the MIC with Escherichia coli [6] was determined as 128 mg/L (≈ 334 µM). The MIC50 against Pseudomonas aeruginosa [8] stood at 8 mg/L (≈ 20.9 µM); against Escherichia coli [9], 0.5 mg/L (≈ 1.3 µM). Also, the MIC90 against Pseudomonas aeruginosa [8] and against Escherichia coli [9] was over 32 mg/L throughout.
As to `O=C1N2CCCC(C2)N1OS(=O)(=O)[O-].[Na+]` (stereo not drawn), the MIC in the experiment with Pseudomonas aeruginosa [1] and against Escherichia coli [6] was over 32 mg/L throughout. Also, the inhibition result (in experiment [2]; in [3]; in the experiment on Escherichia coli [4]) was “inactive” in each case. This compound also displayed an IC50 in experiment [7] of over 200 µM.
Regarding `O=C1N2CC=C(c3ncco3)C(C2)N1OS(=O)(=O)[O-].[Na+]` (stereo not drawn), the MIC with Pseudomonas aeruginosa [1] is over 32 mg/L.
In the case of `NC(=O)[C@@H]1CC[C@@H]2CN1C(=O)N2OS(=O)(=O)[O-].[Na+]` [AVIBACTAM SODIUM], the MIC was over 32 mg/L against Pseudomonas aeruginosa [1] and 16 to 32 mg/L with Escherichia coli [6]. In addition, the MIC50 with Pseudomonas aeruginosa [8] was over 32 mg/L; with Escherichia coli [9], 32 mg/L. Moreover, the MIC90 against Pseudomonas aeruginosa [8] and with Escherichia coli [9] was over 32 mg/L throughout. The compound also displayed an IC50 in [7] of 0.59 µM.
Take `CC(C)(O/N=C(\C(=O)N[C@@H]1C(=O)N2C(C(=O)[O-])=C(C[n+]3ccccc3)CS[C@H]12)c1csc(N)n1)C(=O)O` [CEFTAZIDIME]: the values for the MIC against Pseudomonas aeruginosa [1] and against Escherichia coli [6] were 64 mg/L (≈ 117 µM) and over 256 mg/L, respectively. Moreover, the MIC50 against Pseudomonas aeruginosa [8] and against Escherichia coli [9] was over 32 mg/L in each case. Besides, the MIC90 with Pseudomonas aeruginosa [8] and with Escherichia coli [9] was over 32 mg/L throughout.
`O=C1N2CC=C(c3cnoc3)C(C2)N1OS(=O)(=O)[O-].[Na+]` (stereo not drawn) gave an MIC with Pseudomonas aeruginosa [1] of over 32 mg/L. In addition, the IC50 in [7] was determined as 0.017 µM.
`O=C1N2CC=C(c3ccccn3)C(C2)N1OS(=O)(=O)[O-].[Na+]` (stereo not drawn): the MIC against Pseudomonas aeruginosa [1] is over 32 mg/L. For the same compound, the inhibition entry (in experiment [2]; in experiment [3]; with Escherichia coli [4]) was “inactive” each time. Besides, the inhibition result in [5] was “Active”.

A word on the MIC: it is the least concentration at which growth counts as inhibited. Read a high MIC as weaker potency. One may read the IC50 as the concentration needed to halve the response being measured. A low value points to inhibition by little substance. Broadly, the MIC50 is the lowest concentration that inhibits either 50% of growth or 50% of the strains tested, depending on the study. A high value points to lower susceptibility. By MIC90 is commonly meant an inhibitory concentration at the 90% level, which refers to growth in some studies and to a panel of isolates in others. A high value points to weaker potency.
